These results are taken from ChEMBL document CHEMBL4130377 (Eur J Med Chem, 2017).

The test system of test [1] is Mus musculus. Put plainly: Body weight lowering effect in ICR mouse assessed as cumulative changes in body weight at 1000 nmol/kg, ip administered every other day for 2 weeks. It counts as functional, organism-based.
The subject of test [2] is Mus musculus. Put plainly: Anorectic activity in overnight fasted ICR mouse assessed as reduction in cumulative food intake at 1000 nmol/kg, ip measured up to 8 hrs post dose.
For a further test, the target named is Glucagon receptor (Homo sapiens, UniProt P47871). Put plainly: Agonist activity at human GCGR expressed in HEK293 cells assessed as increase in cAMP accumulation after 20 mins by HTRF assay. It counts as functional, cell-based.
Sequence of Glucagon receptor (P47871 whole entry): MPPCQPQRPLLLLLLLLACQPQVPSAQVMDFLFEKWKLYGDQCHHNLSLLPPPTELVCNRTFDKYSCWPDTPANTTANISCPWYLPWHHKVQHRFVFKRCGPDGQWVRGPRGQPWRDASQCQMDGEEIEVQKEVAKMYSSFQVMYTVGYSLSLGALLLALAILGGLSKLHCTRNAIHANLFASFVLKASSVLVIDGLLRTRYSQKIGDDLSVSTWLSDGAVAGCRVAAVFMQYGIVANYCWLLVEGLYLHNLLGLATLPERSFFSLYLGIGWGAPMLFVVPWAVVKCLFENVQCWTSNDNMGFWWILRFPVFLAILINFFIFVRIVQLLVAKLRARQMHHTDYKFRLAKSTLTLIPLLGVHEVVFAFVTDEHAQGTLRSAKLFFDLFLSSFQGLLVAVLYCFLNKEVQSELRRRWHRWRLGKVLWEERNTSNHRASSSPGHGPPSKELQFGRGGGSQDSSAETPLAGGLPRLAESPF
Test [3] has as its system Mus musculus. Put plainly: Antiobesity activity in diet-induced obese C57Bl/6 mouse model assessed as plasma triglyceride level at 3.48 mg/kg, ip administered every other day for 30 days (reference value: 0.84 +/- […]). It counts as functional, organism-based.
Test [4] concerns Mus musculus. Put plainly: Antiobesity activity in diet-induced obese C57Bl/6 mouse model assessed as serum leptin level at 3.48 mg/kg, ip administered every other day for 30 days by ELISA (reference value: 1.9 +/- 0.07 ng/ml). It counts as functional, organism-based. The gist of the method:
(§1)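 Male C57Bl/6 mice were fed high-fat diet (60% kcal fat) for 12 weeks; DIO mice were ~38 g at 20 weeks. Dosing was i.p. (10 mL/kg in 0.9% saline) every other day at 9 am for 30 days, with saline controls and low-fat-diet lean mice for reference. Insulin, leptin and adiponectin were measured at study end. n=6-8 per group, means ± SD.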

Test [5] deals with Mus musculus. Put plainly: Antiobesity activity in diet-induced obese C57Bl/6 mouse model assessed as plasma insulin level at 3.48 mg/kg, ip administered every other day for 30 days by ELISA (reference value: 13.33 +/- […]). The test is classed as functional, organism-based.
The test system of test [6] is Mus musculus. Put plainly: Antiobesity activity in diet-induced obese C57Bl/6 mouse model assessed as serum adiponectin level at 3.48 mg/kg, ip administered every other day for 30 days by ELISA (reference value: 8.9 +/- 0.38 ug/ml). The test is classed as functional, organism-based. The gist of the method:
as §1

Test [7] deals with Mus musculus. Put plainly: Anorectic activity in overnight fasted ICR mouse assessed as reduction in cumulative food intake at 1000 nmol/kg, ip measured at <2 hrs post dose. The test is classed as functional, organism-based.
Test [8] has as its system Mus musculus. Put plainly: Antiobesity activity in diet-induced obese C57Bl/6 mouse model assessed as plasma cholesterol level at 3.48 mg/kg, ip administered every other day for 30 days (reference value: 4.33 +/- […]). The test is classed as functional, organism-based.
Test [9] relates to Mus musculus. Put plainly: Anorectic activity in overnight fasted ICR mouse assessed as reduction in cumulative food intake at 1000 nmol/kg, ip measured at 2 hrs post dose. The test is classed as functional, organism-based. The gist of the method: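 Male ICR mice, 9 weeks old, […], then given a single i.p. dose of 1000 nmol/kg in 0.9% saline; saline-injected controls. Mice were returned to home cages with preweighed food, which was reweighed at 0.5, 1, 2, 4, 8 and 24 h. Readout is cumulative food intake, n=6-8 per group.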

The source made the active and inactive calls. The calls are words filed in the database; no cut-off is given here.

For the compound `CC[C@H](C)[C@H](NC(=O)[C@H](Cc1ccccc1)NC(=O)[C@H](CCC(=O)O)NC(=O)[C@H](CCCCN)NC(=O)[C@H](C)NC(=O)[C@H](C)NC(=O)[C@H](CCC(N)=O)NC(=O)CNC(=O)[C@H](CCC(=O)O)NC(=O)[C@H](CC(C)C)NC(=O)[C@H](Cc1ccc(O)cc1)NC(=O)[C@H](CO)NC(=O)[C@H](CO)NC(=O)[C@@H](NC(=O)[C@H](CC(=O)O)NC(=O)[C@H](CO)NC(=O)[C@@H](NC(=O)[C@H](Cc1ccccc1)NC(=O)[C@@H](NC(=O)CNC(=O)[C@H](CCC(=O)O)NC(=O)[C@H](C)NC(=O)[C@@H](N)Cc1c[nH]cn1)[C@@H](C)O)[C@@H](C)O)C(C)C)C(=O)N[C@@H](C)C(=O)N[C@@H](Cc1c[nH]c2ccccc12)C(=O)N[C@@H](CC(C)C)C(=O)N[C@H](C(=O)N[C@@H](CCCCN)C(=O)NCC(=O)N[C@@H](CCCN=C(N)N)C(=O)NCC(=O)O)C(C)C`, the outcome with Mus musculus [1] was inactive. The outcome with Mus musculus [2] was Active. Moreover, the EC50 entry on Glucagon receptor is on record as “Not Active”.
Consider GLUCAGON, for which the Activity was found to be 1.19 mmol/L in the test on Mus musculus [3]; 1.79 ng/mL in the test with Mus musculus [4]; 8.41 ng/mL in the test on Mus musculus [5]; 12.2 µg/mL with Mus musculus [6]; 5.08 mmol/L in the test with Mus musculus [8]. Further, the outcome in the test on Mus musculus [1] and with Mus musculus [9] was inactive. Further, the outcome with Mus musculus [7] was Active.
